# From ChEMBL document CHEMBL5247600, “Rational design of metabolically stable HDAC inhibitors: An overhaul of trifluoromethyl ketones” (Eur J Med Chem, 2022)
# Active and inactive are the calls of the source. The rule behind the calls is not given here.
# Key:
# HCT-116 [1] = experiment: Anticancer activity against human HCT-116 cells assessed as cell growth inhibition incubated for 3 days by methylene blue staining based colorimetric assay; assay type: functional; conditions: HCT-116, 72 h
# [2] = tested on: Panel NCI-60 (60 carcinoma cell lines); experiment: Anticancer activity against human Panel NCI-60 (60 carcinoma cell lines) cells assessed as total cell growth inhibition incubated for 3 days by methylene blue staining based colorimetric assay relative to control; assay type: functional; conditions: 72 h, time 3 day
# In short: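 NCI-60 five-dose screen at five concentrations. […] TGI is the concentration giving total growth inhibition.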
# [3] = tested on: Panel NCI-60 (60 carcinoma cell lines); experiment: Anticancer activity against human Panel NCI-60 (60 carcinoma cell lines) cells assessed as cell growth inhibition incubated for 3 days by methylene blue staining based colorimetric assay relative to control; assay type: functional; conditions: 72 h, time 3 day
# In short: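 NCI-60 five-dose screen at five concentrations. TGI is the concentration giving total growth inhibition.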
# [4] = tested on: Panel NCI-60 (60 carcinoma cell lines); experiment: Anticancer activity against human Panel NCI-60 (60 carcinoma cell lines) cells assessed as cell growth inhibition at 10 uM incubated for 3 days by methylene blue staining based colorimetric assay relative to control; assay type: functional; design: scale not given: the % may be the effect or the level left; conditions: time 3 day
# In short: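 NCI-60 one-dose screen at a single concentration of 10 μM. Read-out is mean growth percentage across the panel; positive values denote cytostatic activity and negative values cytotoxicity.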
# [5] = Metabolic stability in human Liver S9 fraction assessed as metabolite TFMA 90 formation and measured for 30 mins by LC-ESI-MS analysis; assay type: ADME, subcellular; conditions: s9, 0.5 h
# In short: (§1)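 Human liver S9 fraction assay. Substrate 0.02 mM, 0.1 M buffer and 1 mM NADPH preincubated 10 min at 37 °C, then S9 (0.5 mg) added in 1 mL total; run in duplicate. Aliquots taken every 15 min or at 1 h and 2 h, residue taken up in methanol, diluted 1:1 with water and analysed by LC-ESI-MS tracking M+1 ions.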
# [6] = Metabolic stability in human Liver S9 fraction assessed as disappearance of compound and measured after 15 mins by LC-ESI-MS analysis; assay type: ADME, subcellular; in short: as §1
# HT-1080 = experiment: Anticancer activity against human HT-1080 cells assessed as cell growth inhibition incubated for 3 days by methylene blue staining based colorimetric assay; assay type: functional; conditions: HT-1080, 72 h
# In short: (§2)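 Cells kept in DMEM with 10% calf or fetal bovine serum plus penicillin/streptomycin (1000 U/ml each) at 37 °C, 5% CO2. Seeded at 5000/well (n = 3), treated next day, then after 3 days fixed/stained 30 min at room temperature with methylene blue saturated in 50% ethanol.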
# MDA-MB-231 = experiment: Anticancer activity against human MDA-MB-231 cells assessed as cell growth inhibition incubated for 3 days by methylene blue staining based colorimetric assay; assay type: functional; conditions: MDA-MB-231, 72 h; in short: as §2
# MDA-MB-468 = experiment: cells; assay type: functional, cell-based; conditions: Homo sapiens, MDA-MB-468, 72 h
# HeLa = experiment: cells; assay type: functional, cell-based; conditions: Homo sapiens, 72 h
# NCI-H522 [7] = experiment: cells; assay type: functional, cell-based; conditions: Homo sapiens, NCI-H522, 72 h
# U2OS = experiment: Anticancer activity against human U2OS cells assessed as cell growth inhibition incubated for 3 days by methylene blue staining based colorimetric assay; assay type: functional; conditions: 72 h; in short: as §2
# HCT-116 [8] = experiment: Induction of apoptosis in human HCT116 cells assessed as increase in cleaved PARP1 level at 4 to 8 uM incubated for 24 hrs by Western blot analysis; assay type: functional, cell-based; conditions: dose 4-8 µM
# In short: (§3)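 HCT116 cells treated 24 h at the indicated concentrations. Lysates normalized by BCA, run on 12.5% SDS-PAGE and transferred to PVDF. Blocked 1 h in 5% milk/PBST, primary antibody against cleaved PARP overnight at 4 °C, then HRP secondary 1:10 000 and ECL detection.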
# NCI-H522 [9] = experiment: Anticancer activity against human NCI-H522 cells assessed as cell survival rate at 30 uM incubated for 3 days by methylene blue staining based colorimetric assay; assay type: functional; conditions: time 3 day; in short: as §2
# NCI-H522 [10] = experiment: Anticancer activity against human NCI-H522 cells assessed as cell survival rate incubated for 3 days by methylene blue staining based colorimetric assay; assay type: functional; conditions: NCI-H522, 72 h; in short: as §2
# [11] = Cytotoxicity against human WI-38 cells assessed as cell survival rate at 30 uM incubated for 3 days by methylene blue staining based colorimetric assay; assay type: toxicity; conditions: time 3 day, read-out: Activity; in short: as §2
# [12] = Cytotoxicity against human WI-38 cells assessed as cell survival rate incubated for 3 days by methylene blue staining based colorimetric assay; assay type: toxicity; in short: as §2
# HCT-116 [13] = experiment: Anticancer activity against human HCT-116 cells assessed as cell survival rate incubated for 3 days by methylene blue staining based colorimetric assay; assay type: functional; conditions: HCT-116, 72 h; in short: as §2
# [14] = Cytotoxicity against human RPE cells assessed as cell survival rate incubated for 3 days by methylene blue staining based colorimetric assay; assay type: toxicity; in short: as §2
# HCT-116 [15] = experiment: Anticancer activity against human HCT-116 cells assessed as cell survival rate at 30 uM incubated for 3 days by methylene blue staining based colorimetric assay; assay type: functional; conditions: time 3 day; in short: as §2
# [16] = Cytotoxicity against human RPE cells assessed as cell survival rate at 30 uM incubated for 3 days by methylene blue staining based colorimetric assay; assay type: toxicity; conditions: time 3 day, read-out: Activity; in short: as §2
# [17] = Metabolic stability in human Liver S9 fraction assessed as disappearance of compound and measured after 2 hrs by LC-ESI-MS analysis; assay type: ADME, subcellular; conditions: s9, 2 h; in short: as §1
# HCT-116 [18] = experiment: Induction of apoptosis in human HCT116 cells assessed as increase in cleaved PARP1 level at 5 to 10 uM incubated for 24 hrs by Western blot analysis; assay type: functional, cell-based; conditions: dose 5-10 µM; in short: as §3
SMILES,IC50 (HCT-116 [1]) [µM],also measured
O=C(CCCCCCNC(=O)C(O)(O)C(F)(F)F)Nc1nc2ccc(Cl)cc2s1,11,–
O=C(CCCCCCNC(=O)C(O)(O)C(F)(F)F)Nc1ccc(Cl)cc1,4.23,TGI [2]: 26.9 µM; GI50 [3]: 5.13 µM; Activity [4]: 15.99%
COc1cc(NC(=O)CCCCCCNC(=O)C(O)(O)C(F)(F)F)cc(OC)c1OC,14.1,–
O=C(CCCCCCNC(=O)C(O)(O)C(F)(F)F)Nc1c(F)cc(F)cc1F,22.2,–
O=C(CCCCCCNC(=O)C(O)(O)C(F)(F)F)Nc1nc2ccccc2s1,2.37,IC50 (HT-1080): 2.65 µM; IC50 (MDA-MB-231): 1.83 µM; TGI [2]: 21.4 µM; IC50 (MDA-MB-468): 1.31 µM; GI50 [3]: 3.39 µM; Activity [4]: -2.45%; IC50 (HeLa): 1.52 µM; IC50 (NCI-H522 [7]): 2.86 µM; IC50 (U2OS): 1.41 µM
O=C(CCCCCCNC(=O)C(O)(O)C(F)(F)F)Nc1nc2ccc(F)cc2s1,6.47,–
COc1ccc2nc(NC(=O)CCCCCCNC(=O)C(O)(O)C(F)(F)F)sc2c1,7.56,–
COc1ccc(OC)c(NC(=O)CCCCCCNC(=O)C(O)(O)C(F)(F)F)c1,3.87,Activity [4]: 35%
COc1ccc2sc(NC(=O)CCCCCCNC(=O)C(O)(O)C(F)(F)F)nc2c1,2.18,IC50 (HT-1080): 2.28 µM; IC50 (MDA-MB-231): 0.81 µM; TGI [2]: 12.3 µM; IC50 (MDA-MB-468): 3.65 µM; Activity (HCT-116 [8]): Active; GI50 [3]: 1.23 µM; Activity [4]: -4.91%; IC50 (NCI-H522 [7]): 3.23 µM; IC50 (U2OS): 3.29 µM
OC(c1c(F)c(F)c(-n2cc(-c3ccccc3)nn2)c(F)c1F)C(F)(F)F (stereo not drawn),> 100,–
Cc1ccc(S(=O)(=O)Nc2ccc(NC(=O)CCCCCCNC(=O)C(O)(O)C(F)(F)F)cc2)cc1,17.2,–
O=C(CCCCCCNC(=O)C(O)(O)C(F)(F)F)Nc1ncc(-c2ccccc2)s1,–,Activity [4]: -10.06%
O=C(CCCCCCC(=O)Nc1ccccc1)NO [VORINOSTAT],–,IC50 (HT-1080): 3.56 µM
O=C(CCCCCCNC(=O)C(O)(O)C(F)(F)F)Nc1ccc(S(F)(F)(F)(F)F)cc1,9.11,–
O=C(CCCCCCNC(=O)C(O)(O)C(F)(F)F)Nc1ccc(F)cc1F,18.5,–
COc1ccc(-c2cnc(NC(=O)CCCCCCNC(=O)C(O)(O)C(F)(F)F)s2)cc1,–,TGI [2]: 8.51 µM
CCOc1ccc(-c2cnc(NC(=O)CCCCCCNC(=O)C(O)(O)C(F)(F)F)s2)cc1,4.05,–
O=C(CCCCCCNC(=O)C(O)(O)C(F)(F)F)Nc1nc2ccc(Br)cc2o1,12.1,–
OC(O)(c1c(F)c(F)c(-n2cc(-c3ccccc3)nn2)c(F)c1F)C(F)(F)F,> 100,–
O=C(CCCCCCNC(=O)C(O)(O)C(F)(F)F)Nc1ccc(-c2ccccc2)cc1,–,TGI [2]: 15.1 µM; Activity [4]: 2.1%
O=C(CCCCCCNC(=O)C(O)C(F)(F)F)Nc1nccs1 (stereo not drawn),> 40,Stability [17]: Stable
O=C(CCCCCCNC(=O)C(O)(O)C(F)(F)F)Nc1ccc(Br)cc1,–,TGI [2]: 20.9 µM; GI50 [3]: 3.16 µM; Activity [4]: 2.58%
O=C(CCCCCCNC(=O)C(O)(O)C(F)(F)F)Nc1nc2ccc(Br)cc2s1,10.3,–
O=C(CCCCCCNC(=O)C(O)(O)C(F)(F)F)Nc1nccs1,10.8,Stability [17]: Stable
O=C(CCCCCCNC(=O)C(O)(O)C(F)(F)F)Nc1ncc(-c2ccc(Br)cc2)s1,–,TGI [2]: 11.4 µM; Activity (HCT-116 [18]): Active; Activity [4]: -11.47%
O=C(CCCCCCNC(=O)C(O)(O)C(F)(F)F)Nc1nc(-c2ccccc2)c(-c2ccccc2)s1,29.9,–

# Further lines, with some results ahead:
IC50 (HCT-116 [1]) [µM],SMILES,also measured
34.8,O=C(CCCNC(=O)C(O)(O)C(F)(F)F)Nc1ccccc1,–
> 100,CC(=O)C(=O)NCCCCCC(=O)Nc1ccccc1,–
> 100,NC(=O)C(=O)NCCCCC(=O)Nc1ccccc1,–
10.1,O=C(CCCCCCC(=O)C(F)(F)F)Nc1ccccc1,Stability [5]: Unstable; Stability [6]: Unstable
> 100,C/C(=N\O)C(=O)NCCCCCC(=O)Nc1ccccc1,–
> 100,CC(=O)C(=O)NCCCCC(=O)Nc1ccccc1,–
3.45,O=C(CCCCCCNC(=O)C(O)(O)C(F)(F)F)Nc1nc2ccccc2o1,–
20.3,O=C(CCCCNC(=O)C(O)(O)C(F)(F)F)Nc1ccccc1,–
> 100,CC(=O)C(=O)NCCCCCCC(=O)Nc1ccccc1,–
9.14,O=C(CCCCCCNC(=O)C(O)(O)C(F)(F)F)Nc1ccccc1,–
> 100,O=C(CCCCCNC(=O)c1ccc[nH]1)Nc1ccccc1,–
> 100,C/C(=N\O)C(=O)NCCCCCCC(=O)Nc1ccccc1,–
10.1,Cc1nc(NC(=O)CCCCCCNC(=O)C(O)(O)C(F)(F)F)sc1-c1ccccc1,–
12.1,CC(=O)c1ccc(NC(=O)CCCCCCNC(=O)C(O)(O)C(F)(F)F)cc1,–
> 100,NC(=O)C(=O)NCCCCCC(=O)Nc1ccccc1,–
> 100,O=C(CCCCCCNC(=O)c1cc(=O)c(O)co1)Nc1ccccc1,–

IC50 (HCT-116 [1]) [µM],SMILES,also measured
4.52,COc1ccc(NC(=O)CCCCCCNC(=O)C(O)(O)C(F)(F)F)cc1,"Activity (NCI-H522 [9]): 20%; IC50 (NCI-H522 [10]): 8.05 µM; viability at 72 h, 30 µM [11]: > 80%; IC50 at 3 days [12]: > 30 µM; IC50 (HCT-116 [13]): 3.13 µM; IC50 at 3 days [14]: > 30 µM; Activity [4]: 37.09%; Activity (HCT-116 [15]): 10%; viability at 72 h, 30 µM [16]: > 50%"
> 100,O=C(CCCCCNC(=O)c1cc(=O)c(O)co1)Nc1ccccc1,–
> 40,O=C(CCCCCCC(O)C(F)(F)F)Nc1ccccc1 (stereo not drawn),–
3.06,O=C(CCCCCCNC(=O)C(O)(O)C(F)(F)F)Nc1cccc(Br)c1,–
> 100,O=C(CCCCCCCNC(=O)c1cc(=O)c(O)co1)Nc1ccccc1,–
6.48,O=C(CCCCCCNC(=O)C(O)(O)C(F)(F)F)Nc1cccc2ccccc12,–
> 100,O=C(CCCCNC(=O)c1cc(=O)c(O)co1)Nc1ccccc1,–
> 40,O=C(CCCCCCNC(=O)C(O)(O)C(F)(F)F)Nc1ccc(C(=O)c2ccccc2)cc1,–
14.5,O=C(CCCCCCNC(=O)C(O)(O)C(F)(F)F)Nc1ccccc1Br,–
> 100,NC(=O)C(=O)NCCCCCCCC(=O)Nc1ccccc1,–
6.11,COc1cccc(NC(=O)CCCCCCNC(=O)C(O)(O)C(F)(F)F)c1,–
> 100,C/C(=N\O)C(=O)NCCCCC(=O)Nc1ccccc1,–
7.57,O=C(CCCCCCNC(=O)C(O)(O)C(F)(F)F)Nc1ccc(F)cc1,–
6.67,O=C(CCCCCCNC(=O)C(O)(O)C(F)(F)F)Nc1ccncc1,–
41.7,O=C(CCCCCCCNC(=O)C(O)(O)C(F)(F)F)Nc1ccccc1,–
10.1,COc1ccccc1NC(=O)CCCCCCNC(=O)C(O)(O)C(F)(F)F,–
